In ChEMBL document CHEMBL3853297, “Synthesis and biological evaluation of 4-(2-fluorophenoxy)-3,3'-bipyridine derivatives as potential c-met inhibitors” (Eur J Med Chem, 2016):

assay: Cytotoxicity against human HT-29 cells after 72 hrs by MTT assay; type: functional, cell-based; conditions: HT-29, 72 h
Outline: (§1)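 Cells grown in MEM with 10% FBS; about 4×10^3 cells per well of 96-well plate, 24 h at 37 °C, 5% CO2, then test compounds at indicated final concentrations for 72 h. Each tested three times; IC50 as mean ± SD.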

SMILES	IC50
Cn1cc(-c2ccccc2)cc(C(=O)Nc2ccc(Oc3ccncc3-c3cccnc3)c(F)c2)c1=O	7420 nM
COc1ccc(-n2nc(C(=O)Nc3ccc(Oc4ccncc4-c4cccnc4)c(F)c3)c(=O)n(C)c2=O)c(OC)c1	890 nM
Fc1ccc(Nc2cc(Nc3ccc(Oc4ccncc4-c4cccnc4)c(F)c3)ncn2)cc1F	2320 nM
O=C(Nc1ccc(Oc2ccncc2-c2cccnc2)c(F)c1)c1ccnn(-c2ccc(F)cc2)c1=O	4770 nM
O=C(Nc1ccc(Oc2ccncc2-c2cccnc2)c(F)c1)c1nn(-c2ccc(F)cc2)c(=O)c2ccccc12	990 nM
O=C(Nc1ccc(Oc2ccncc2-c2cccnc2)c(F)c1)C1=NN(c2ccc(F)c(F)c2)c2ccccc2S1(=O)=O	1550 nM
Cn1cc(-c2ccc(F)cc2)cc(C(=O)Nc2ccc(Oc3ccncc3-c3cccnc3)c(F)c2)c1=O	11200 nM
O=C(Nc1ccc(Oc2ccncc2-c2cccnc2)c(F)c1)C1=NN(c2cccc(F)c2)c2ccccc2S1(=O)=O	430 nM
Cn1c(=O)c(C(=O)Nc2ccc(Oc3ccncc3-c3cccnc3)c(F)c2)nn(-c2ccc(Cl)cc2)c1=O	440 nM
Cn1c(=O)c(C(=O)Nc2ccc(Oc3ccncc3-c3cccnc3)c(F)c2)nn(-c2cccc(C(F)(F)F)c2)c1=O	510 nM
COc1ccc(Nc2cc(Nc3ccc(Oc4ccncc4-c4cccnc4)c(F)c3)ncn2)cc1	4110 nM
O=C(Nc1ccc(Oc2ccncc2-c2cccnc2)c(F)c1)c1nn(-c2ccc(Cl)cc2)c(=O)c2ccccc12	710 nM
Fc1cc(Nc2cc(Nc3cccc(Cl)c3)ncn2)ccc1Oc1ccncc1-c1cccnc1	690 nM
Fc1cc(Nc2cc(Nc3ccccc3)ncn2)ccc1Oc1ccncc1-c1cccnc1	880 nM
O=C(Nc1ccc(Oc2ccncc2-c2cccnc2)c(F)c1)c1nn(-c2ccccc2)c(=O)c2ccccc12	1240 nM
Cn1c(=O)c(C(=O)Nc2ccc(Oc3ccncc3-c3cccnc3)c(F)c2)nn(-c2ccccc2F)c1=O	2100 nM
COc1cc(Nc2cc(Nc3ccc(Oc4ccncc4-c4cccnc4)c(F)c3)ncn2)cc(OC)c1	1130 nM
Fc1cc(Nc2cc(Nc3ccc(Cl)cc3)ncn2)ccc1Oc1ccncc1-c1cccnc1	980 nM
O=C(Nc1ccc(Oc2ccncc2-c2cccnc2)c(F)c1)C1=NN(c2ccccc2C(F)(F)F)c2ccccc2S1(=O)=O	190 nM
Cn1c(=O)c(C(=O)Nc2ccc(Oc3ccncc3-c3cccnc3)c(F)c2)nn(-c2c(Cl)cccc2Cl)c1=O	780 nM
Cn1c(=O)c(C(=O)Nc2ccc(Oc3ccncc3-c3cccnc3)c(F)c2)nn(-c2ccc(F)c(Cl)c2)c1=O	4780 nM
O=C(Nc1ccc(Oc2ccncc2-c2cccnc2)c(F)c1)c1nn(-c2cccc(F)c2)c(=O)c2ccccc12	410 nM
O=C(Nc1ccc(Oc2ccncc2-c2cccnc2)c(F)c1)c1ccnn(-c2ccc(Cl)cc2)c1=O	4560 nM
Fc1ccc(Nc2cc(Nc3ccc(Oc4ccncc4-c4cccnc4)c(F)c3)ncn2)cc1	330 nM

assay: Cytotoxicity against human MDA-MB-231 cells after 72 hrs by MTT assay; type: functional, cell-based; conditions: MDA-MB-231, 72 h; outline: as §1

SMILES	IC50
Cn1cc(-c2ccccc2)cc(C(=O)Nc2ccc(Oc3ccncc3-c3cccnc3)c(F)c2)c1=O	9500 nM
COc1ccc(-n2nc(C(=O)Nc3ccc(Oc4ccncc4-c4cccnc4)c(F)c3)c(=O)n(C)c2=O)c(OC)c1	3270 nM
Fc1ccc(Nc2cc(Nc3ccc(Oc4ccncc4-c4cccnc4)c(F)c3)ncn2)cc1F	6770 nM
O=C(Nc1ccc(Oc2ccncc2-c2cccnc2)c(F)c1)c1ccnn(-c2ccc(F)cc2)c1=O	5200 nM
O=C(Nc1ccc(Oc2ccncc2-c2cccnc2)c(F)c1)C1=NN(c2ccc(F)c(F)c2)c2ccccc2S1(=O)=O	34 nM
Cn1cc(-c2ccc(F)cc2)cc(C(=O)Nc2ccc(Oc3ccncc3-c3cccnc3)c(F)c2)c1=O	11900 nM
O=C(Nc1ccc(Oc2ccncc2-c2cccnc2)c(F)c1)C1=NN(c2cccc(F)c2)c2ccccc2S1(=O)=O	10 nM
Cn1c(=O)c(C(=O)Nc2ccc(Oc3ccncc3-c3cccnc3)c(F)c2)nn(-c2ccc(Cl)cc2)c1=O	3220 nM
Cn1c(=O)c(C(=O)Nc2ccc(Oc3ccncc3-c3cccnc3)c(F)c2)nn(-c2cccc(C(F)(F)F)c2)c1=O	3980 nM
COc1ccc(-n2nc(C(=O)Nc3ccc(Oc4ccncc4-c4cccnc4)c(F)c3)c3ccccc3c2=O)cc1	10400 nM
Fc1cc(Nc2cc(Nc3cccc(Cl)c3)ncn2)ccc1Oc1ccncc1-c1cccnc1	90 nM
Fc1cc(Nc2cc(Nc3ccccc3)ncn2)ccc1Oc1ccncc1-c1cccnc1	2740 nM
O=C(Nc1ccc(Oc2ccncc2-c2cccnc2)c(F)c1)c1nn(-c2ccccc2)c(=O)c2ccccc12	8200 nM
Cn1c(=O)c(C(=O)Nc2ccc(Oc3ccncc3-c3cccnc3)c(F)c2)nn(-c2ccccc2F)c1=O	6760 nM
COc1cc(Nc2cc(Nc3ccc(Oc4ccncc4-c4cccnc4)c(F)c3)ncn2)cc(OC)c1	4240 nM
O=C(Nc1ccc(Oc2ccncc2-c2cccnc2)c(F)c1)C1=NN(c2ccccc2C(F)(F)F)c2ccccc2S1(=O)=O	46 nM
Cn1c(=O)c(C(=O)Nc2ccc(Oc3ccncc3-c3cccnc3)c(F)c2)nn(-c2c(Cl)cccc2Cl)c1=O	9690 nM
Cn1c(=O)c(C(=O)Nc2ccc(Oc3ccncc3-c3cccnc3)c(F)c2)nn(-c2ccc(F)c(Cl)c2)c1=O	11300 nM
O=C(Nc1ccc(Oc2ccncc2-c2cccnc2)c(F)c1)c1nn(-c2cccc(F)c2)c(=O)c2ccccc12	72 nM
O=C(Nc1ccc(Oc2ccncc2-c2cccnc2)c(F)c1)c1ccnn(-c2ccc(Cl)cc2)c1=O	4840 nM
Fc1ccc(Nc2cc(Nc3ccc(Oc4ccncc4-c4cccnc4)c(F)c3)ncn2)cc1	14100 nM

assay: Cytotoxicity against human MKN45 cells after 72 hrs by MTT assay; conditions: MKN-45, 72 h

SMILES	IC50
Cn1cc(-c2ccccc2)cc(C(=O)Nc2ccc(Oc3ccncc3-c3cccnc3)c(F)c2)c1=O	5400 nM
COc1ccc(-n2nc(C(=O)Nc3ccc(Oc4ccncc4-c4cccnc4)c(F)c3)c(=O)n(C)c2=O)c(OC)c1	2820 nM
Fc1ccc(Nc2cc(Nc3ccc(Oc4ccncc4-c4cccnc4)c(F)c3)ncn2)cc1F	80 nM
O=C(Nc1ccc(Oc2ccncc2-c2cccnc2)c(F)c1)c1ccnn(-c2ccc(F)cc2)c1=O	3120 nM
O=C(Nc1ccc(Oc2ccncc2-c2cccnc2)c(F)c1)c1nn(-c2ccc(F)cc2)c(=O)c2ccccc12	320 nM
O=C(Nc1ccc(Oc2ccncc2-c2cccnc2)c(F)c1)C1=NN(c2ccc(F)c(F)c2)c2ccccc2S1(=O)=O	90 nM
Cn1cc(-c2ccc(F)cc2)cc(C(=O)Nc2ccc(Oc3ccncc3-c3cccnc3)c(F)c2)c1=O	7100 nM
O=C(Nc1ccc(Oc2ccncc2-c2cccnc2)c(F)c1)C1=NN(c2cccc(F)c2)c2ccccc2S1(=O)=O	3 nM
Cn1c(=O)c(C(=O)Nc2ccc(Oc3ccncc3-c3cccnc3)c(F)c2)nn(-c2ccc(Cl)cc2)c1=O	1600 nM
Cn1c(=O)c(C(=O)Nc2ccc(Oc3ccncc3-c3cccnc3)c(F)c2)nn(-c2cccc(C(F)(F)F)c2)c1=O	1950 nM
COc1ccc(-n2nc(C(=O)Nc3ccc(Oc4ccncc4-c4cccnc4)c(F)c3)c3ccccc3c2=O)cc1	740 nM
COc1ccc(Nc2cc(Nc3ccc(Oc4ccncc4-c4cccnc4)c(F)c3)ncn2)cc1	1010 nM
O=C(Nc1ccc(Oc2ccncc2-c2cccnc2)c(F)c1)c1nn(-c2ccc(Cl)cc2)c(=O)c2ccccc12	430 nM
Fc1cc(Nc2cc(Nc3cccc(Cl)c3)ncn2)ccc1Oc1ccncc1-c1cccnc1	30 nM
Fc1cc(Nc2cc(Nc3ccccc3)ncn2)ccc1Oc1ccncc1-c1cccnc1	6300 nM
O=C(Nc1ccc(Oc2ccncc2-c2cccnc2)c(F)c1)c1nn(-c2ccccc2)c(=O)c2ccccc12	90 nM
Cn1c(=O)c(C(=O)Nc2ccc(Oc3ccncc3-c3cccnc3)c(F)c2)nn(-c2ccccc2F)c1=O	4780 nM
COc1cc(Nc2cc(Nc3ccc(Oc4ccncc4-c4cccnc4)c(F)c3)ncn2)cc(OC)c1	1750 nM
Fc1cc(Nc2cc(Nc3ccc(Cl)cc3)ncn2)ccc1Oc1ccncc1-c1cccnc1	240 nM
O=C(Nc1ccc(Oc2ccncc2-c2cccnc2)c(F)c1)C1=NN(c2ccccc2C(F)(F)F)c2ccccc2S1(=O)=O	27 nM
Cn1c(=O)c(C(=O)Nc2ccc(Oc3ccncc3-c3cccnc3)c(F)c2)nn(-c2c(Cl)cccc2Cl)c1=O	3930 nM
Cn1c(=O)c(C(=O)Nc2ccc(Oc3ccncc3-c3cccnc3)c(F)c2)nn(-c2ccc(F)c(Cl)c2)c1=O	10100 nM
O=C(Nc1ccc(Oc2ccncc2-c2cccnc2)c(F)c1)c1nn(-c2cccc(F)c2)c(=O)c2ccccc12	27 nM
O=C(Nc1ccc(Oc2ccncc2-c2cccnc2)c(F)c1)c1ccnn(-c2ccc(Cl)cc2)c1=O	4230 nM
Fc1ccc(Nc2cc(Nc3ccc(Oc4ccncc4-c4cccnc4)c(F)c3)ncn2)cc1	160 nM

assay: Cytotoxicity against human A549 cells after 72 hrs by MTT assay; conditions: A549, 72 h

SMILES	IC50
Cn1cc(-c2ccccc2)cc(C(=O)Nc2ccc(Oc3ccncc3-c3cccnc3)c(F)c2)c1=O	7600 nM
COc1ccc(-n2nc(C(=O)Nc3ccc(Oc4ccncc4-c4cccnc4)c(F)c3)c(=O)n(C)c2=O)c(OC)c1	890 nM
Fc1ccc(Nc2cc(Nc3ccc(Oc4ccncc4-c4cccnc4)c(F)c3)ncn2)cc1F	7630 nM
O=C(Nc1ccc(Oc2ccncc2-c2cccnc2)c(F)c1)c1ccnn(-c2ccc(F)cc2)c1=O	2880 nM
O=C(Nc1ccc(Oc2ccncc2-c2cccnc2)c(F)c1)c1nn(-c2ccc(F)cc2)c(=O)c2ccccc12	820 nM
O=C(Nc1ccc(Oc2ccncc2-c2cccnc2)c(F)c1)C1=NN(c2ccc(F)c(F)c2)c2ccccc2S1(=O)=O	1300 nM
Cn1cc(-c2ccc(F)cc2)cc(C(=O)Nc2ccc(Oc3ccncc3-c3cccnc3)c(F)c2)c1=O	8300 nM
O=C(Nc1ccc(Oc2ccncc2-c2cccnc2)c(F)c1)C1=NN(c2cccc(F)c2)c2ccccc2S1(=O)=O	900 nM
Cn1c(=O)c(C(=O)Nc2ccc(Oc3ccncc3-c3cccnc3)c(F)c2)nn(-c2ccc(Cl)cc2)c1=O	930 nM
Cn1c(=O)c(C(=O)Nc2ccc(Oc3ccncc3-c3cccnc3)c(F)c2)nn(-c2cccc(C(F)(F)F)c2)c1=O	460 nM
COc1ccc(-n2nc(C(=O)Nc3ccc(Oc4ccncc4-c4cccnc4)c(F)c3)c3ccccc3c2=O)cc1	6800 nM
COc1ccc(Nc2cc(Nc3ccc(Oc4ccncc4-c4cccnc4)c(F)c3)ncn2)cc1	2140 nM
O=C(Nc1ccc(Oc2ccncc2-c2cccnc2)c(F)c1)c1nn(-c2ccc(Cl)cc2)c(=O)c2ccccc12	1020 nM
Fc1cc(Nc2cc(Nc3cccc(Cl)c3)ncn2)ccc1Oc1ccncc1-c1cccnc1	180 nM
Fc1cc(Nc2cc(Nc3ccccc3)ncn2)ccc1Oc1ccncc1-c1cccnc1	410 nM
O=C(Nc1ccc(Oc2ccncc2-c2cccnc2)c(F)c1)c1nn(-c2ccccc2)c(=O)c2ccccc12	7900 nM
Cn1c(=O)c(C(=O)Nc2ccc(Oc3ccncc3-c3cccnc3)c(F)c2)nn(-c2ccccc2F)c1=O	610 nM
COc1cc(Nc2cc(Nc3ccc(Oc4ccncc4-c4cccnc4)c(F)c3)ncn2)cc(OC)c1	560 nM
Fc1cc(Nc2cc(Nc3ccc(Cl)cc3)ncn2)ccc1Oc1ccncc1-c1cccnc1	1610 nM
O=C(Nc1ccc(Oc2ccncc2-c2cccnc2)c(F)c1)C1=NN(c2ccccc2C(F)(F)F)c2ccccc2S1(=O)=O	120 nM
Cn1c(=O)c(C(=O)Nc2ccc(Oc3ccncc3-c3cccnc3)c(F)c2)nn(-c2c(Cl)cccc2Cl)c1=O	720 nM
Cn1c(=O)c(C(=O)Nc2ccc(Oc3ccncc3-c3cccnc3)c(F)c2)nn(-c2ccc(F)c(Cl)c2)c1=O	12500 nM
O=C(Nc1ccc(Oc2ccncc2-c2cccnc2)c(F)c1)c1nn(-c2cccc(F)c2)c(=O)c2ccccc12	1750 nM
O=C(Nc1ccc(Oc2ccncc2-c2cccnc2)c(F)c1)c1ccnn(-c2ccc(Cl)cc2)c1=O	6560 nM
Fc1ccc(Nc2cc(Nc3ccc(Oc4ccncc4-c4cccnc4)c(F)c3)ncn2)cc1	710 nM
